Activity calls are given as the source filed them. The rule behind the calls is not given here. Non-standard residues stand in square brackets, D forms with d. Residues, ends and D or L forms follow the SMILES beside them. *: point of attachment. Propanoyl(3-(3-pyridyl)) = O=C(CCc1cccnc1)*; Phe(4-F) = N[C@@H](Cc1ccc(F)cc1)C(=O)O; 2Nal = N[C@@H](Cc1ccc2ccccc2c1)C(=O)O; Acetyl(2-thienyl) = O=C(Cc1cccs1)*; Hydrocinnamoyl = O=C(CCc1ccccc1)*; 4Pal = N[C@@H](Cc1ccncc1)C(=O)O; PhAc = O=C(Cc1ccccc1)*
What was measured:
[1] = molecular target: T1, Neuromedin-U receptor 1 (Homo sapiens) (UniProt Q9HB89); experiment: Agonist activity at human NMUR1 expressed in CHO cells assessed as intracellular calcium flux at 1 and 10 nM by Fluo-4 AM dye based fluorometric imaging method relative to 1000 nM human neuromedin U; format: functional, cell-based
T1 sequence (whole entry): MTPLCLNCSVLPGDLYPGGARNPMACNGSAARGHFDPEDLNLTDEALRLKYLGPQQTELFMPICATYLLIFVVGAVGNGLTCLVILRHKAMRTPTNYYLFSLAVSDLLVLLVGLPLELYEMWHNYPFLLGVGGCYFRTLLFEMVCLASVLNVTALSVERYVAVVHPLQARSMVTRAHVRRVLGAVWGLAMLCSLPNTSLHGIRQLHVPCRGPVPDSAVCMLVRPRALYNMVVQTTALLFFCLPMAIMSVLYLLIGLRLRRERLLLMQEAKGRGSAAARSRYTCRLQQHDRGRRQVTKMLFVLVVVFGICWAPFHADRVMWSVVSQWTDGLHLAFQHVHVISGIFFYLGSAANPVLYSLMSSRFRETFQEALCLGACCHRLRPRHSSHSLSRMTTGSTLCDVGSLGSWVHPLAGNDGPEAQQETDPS

Neuromedin-U receptor 2 = Neuromedin-U receptor 2 (Homo sapiens, UniProt Q9GZQ4); experiment: Agonist activity at human NMUR2 expressed in CHO cells assessed as intracellular calcium flux at 1 and 10 nM by Fluo-4 AM dye based fluorometric imaging method relative to 1000 nM human neuromedin U; format: functional, cell-based
Serum [2] = experiment: Drug level in 25% rat serum treated with 1 mM (S)-2-((S)-2-((S)-1-((6S,9S,12S)-1-amino-9-benzyl-1-imino-12-isobutyl-8,11,14-trioxo-16-phenyl-2,7,10,13-tetraazahexadecanecarbonyl)pyrrolidine-2-carboxamido)-5-guanidinopentanamido)succinamide assessed as compound formation at 37 degC by RP-HPLC method; format: ADME, cell-free
Outline: (§1)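 Peptides incubated in 25% rat serum at 37 °C and sampled over time (10, 30, 60 min). Samples extracted on Sep-Pak C18 cartridges and analysed by C18 RP-HPLC with UV detection at 220 nm. Metabolites identified by mass spectrometry. Recovery of intact peptide measured at 10 or 60 min, in triplicate.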

[3] = Drug metabolism in 25% rat serum assessed as drug recovery at 1 mM incubated for 60 mins at 37 degC by RP-HPLC method; format: ADME, cell-free; details: read-out: Drug recovery; outline: as §1
Serum [4] = experiment: Retention time in 25% rat serum treated with 1 mM (S)-2-((S)-2-((S)-1-((S)-2-((S)-2-((S)-3-(1H-indol-3-yl)-2-(2-(thiophen-2-yl)acetamido)propanamido)-3-(4-fluorophenyl)propanamido)-5-guanidinopentanoyl)pyrrolidine-2-carboxamido)-5-guanidinopentanamido)succinamide incubated for 10 mins at 37 degC by RP-HPLC method; format: ADME, cell-free; outline: as §1
Serum [5] = experiment: Drug metabolism in 25% rat serum assessed as cleavage at Phe(2)-Arg(3) site at 1 mM at 37 degC by RP-HPLC method; format: ADME, cell-free; details: 1000 µM; outline: as §1
Serum [6] = experiment: Drug metabolism in 25% rat serum assessed as cleavage at Arg(5)-Asn(6) site at 1 mM at 37 degC by RP-HPLC method; format: ADME, cell-free; details: 1000 µM; outline: as §1
Serum [7] = experiment: Drug metabolism in 25% rat serum assessed as formation of 3-phenylpropionyl-Leu1-Phe2-Arg3-Pro4-Arg5-OH at 1 mM at 37 degC by RP-HPLC method; format: ADME, cell-free; details: 1000 µM; outline: as §1
Serum [8] = experiment: Drug metabolism in 25% rat serum assessed as formation of 3-phenylpropionyl-Leu1-Phe2-OH at 1 mM at 37 degC by RP-HPLC method; format: ADME, cell-free; details: 1000 µM; outline: as §1
[9] = Drug metabolism in 25% rat serum assessed as drug recovery at 1 mM incubated for 10 mins at 37 degC by RP-HPLC method; format: ADME, cell-free; details: read-out: Drug recovery; outline: as §1
Serum [10] = experiment: Drug metabolism in 25% rat serum assessed as formation of 2-thienylacetyl-Trp1-Phe2-Arg3-Pro4-Arg5-OH at 1 mM at 37 degC by RP-HPLC method; format: ADME, cell-free; details: 1000 µM; outline: as §1
Serum [11] = experiment: Drug metabolism in 25% rat serum assessed as formation of 2-thienylacetyl-Trp1-Phe2-OH at 1 mM at 37 degC by RP-HPLC method; format: ADME, cell-free; details: 1000 µM; outline: as §1

Neuromedin-U receptor 2, sequence (Q9GZQ4 whole entry): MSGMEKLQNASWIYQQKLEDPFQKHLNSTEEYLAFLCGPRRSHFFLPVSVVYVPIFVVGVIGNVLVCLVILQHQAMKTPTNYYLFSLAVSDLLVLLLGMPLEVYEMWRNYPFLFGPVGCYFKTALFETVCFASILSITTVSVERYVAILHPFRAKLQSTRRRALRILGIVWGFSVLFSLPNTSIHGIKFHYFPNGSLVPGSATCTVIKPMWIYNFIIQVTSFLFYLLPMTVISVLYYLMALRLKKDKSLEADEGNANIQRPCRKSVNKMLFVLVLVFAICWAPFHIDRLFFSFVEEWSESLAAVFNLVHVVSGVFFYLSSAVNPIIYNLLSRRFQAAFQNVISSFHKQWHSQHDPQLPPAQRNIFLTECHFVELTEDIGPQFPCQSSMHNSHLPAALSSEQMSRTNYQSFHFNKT

## N=C(N)NCCC[C@H](NC(=O)[C@@H]1CCCN1C(=O)[C@H](CCCNC(=N)N)NC(=O)[C@H](Cc1ccccc1)NC(=O)[C@H](Cc1ccccc1)NC(=O)CCc1cccnc1)C(=O)N[C@@H](CC(N)=O)C(N)=O ({Propanoyl(3-(3-pyridyl))}-FFRPRN-NH2)
[1]
  Activity: Active
Neuromedin-U receptor 2
  Activity: Active

## N=C(N)NCCC[C@H](NC(=O)[C@@H]1CCCN1C(=O)[C@H](CCCNC(=N)N)NC(=O)[C@H](Cc1ccccc1)NC(=O)[C@H](Cc1ccc2ccccc2c1)NC(=O)CCc1cccnc1)C(=O)N[C@@H](CC(N)=O)C(N)=O ({Propanoyl(3-(3-pyridyl))}-[2Nal]FRPRN-NH2)
Neuromedin-U receptor 2
  Activity: Active

## N=C(N)NCCC[C@H](NC(=O)[C@@H]1CCCN1C(=O)[C@H](CCCNC(=N)N)NC(=O)[C@H](Cc1ccncc1)NC(=O)[C@H](Cc1c[nH]c2ccccc12)NC(=O)Cc1cccs1)C(=O)N[C@@H](CC(N)=O)C(N)=O ({Acetyl(2-thienyl)}-W[4Pal]RPRN-NH2)
[1]
  Activity: inactive
Neuromedin-U receptor 2
  Activity: inactive

## Ac-FFRPRN-NH2
[1]
  Activity: inactive
Neuromedin-U receptor 2
  Activity: inactive

## N=C(N)NCCC[C@H](NC(=O)[C@@H]1CCCN1C(=O)[C@H](CCCNC(=N)N)NC(=O)[C@H](Cc1c[nH]cn1)NC(=O)[C@H](Cc1c[nH]c2ccccc12)NC(=O)Cc1cccs1)C(=O)N[C@@H](CC(N)=O)C(N)=O ({Acetyl(2-thienyl)}-WHRPRN-NH2)
[1]
  Activity: inactive
Neuromedin-U receptor 2
  Activity: inactive

## CC(C)C[C@H](NC(=O)CCc1ccccc1)C(=O)N[C@@H](Cc1ccccc1)C(=O)N[C@@H](CCCNC(=N)N)C(=O)N1CCC[C@H]1C(=O)N[C@@H](CCCNC(=N)N)C(=O)O (Hydrocinnamoyl-LFRPR-OH)
Serum [2]
  Drug metabolism: metabolite_detected
[3]
  remaining at 1 h, 1000 µM: 56.9%

## N=C(N)NCCC[C@H](NC(=O)[C@@H]1CCCN1C(=O)[C@H](CCCNC(=N)N)NC(=O)[C@H](Cc1ccccc1)NC(=O)[C@H](Cc1ccccc1)NC(=O)Cc1ccccc1)C(=O)N[C@@H](CC(N)=O)C(N)=O (PhAc-FFRPRN-NH2)
[1]
  Activity: inactive
Neuromedin-U receptor 2
  Activity: inactive

## N=C(N)NCCC[C@H](NC(=O)[C@@H]1CCCN1C(=O)[C@H](CCCNC(=N)N)NC(=O)[C@H](Cc1ccc(F)cc1)NC(=O)[C@H](Cc1c[nH]c2ccccc12)NC(=O)Cc1cccs1)C(=O)O ({Acetyl(2-thienyl)}-W[Phe(4-F)]RPR-OH)
Serum [4]
  Retention_time: 43.7 min
[3]
  remaining at 1 h, 1000 µM: 54%

## CC(C)C[C@H](NC(=O)CCc1ccccc1)C(=O)N[C@@H](Cc1ccccc1)C(=O)N[C@@H](CCCNC(=N)N)C(=O)N1CCC[C@H]1C(=O)N[C@@H](CCCNC(=N)N)C(=O)N[C@@H](CC(N)=O)C(N)=O (Hydrocinnamoyl-LFRPRN-NH2)
[1]
  Activity: Active
Neuromedin-U receptor 2
  Activity: Active
Serum [5]
  Drug metabolism: metabolite_detected
Serum [6]
  Drug metabolism: metabolite_detected
Serum [7]
  Drug metabolism: metabolite_detected
Serum [8]
  Drug metabolism: metabolite_detected
Serum [2]
  Drug metabolism: metabolite_detected
[9]
  remaining at 10 min, 1000 µM: 64%

## N=C(N)NCCC[C@H](NC(=O)[C@@H]1CCCN1C(=O)[C@H](CCCNC(=N)N)NC(=O)[C@H](Cc1ccccc1)NC(=O)[C@H](Cc1c[nH]c2ccccc12)NC(=O)Cc1cccs1)C(=O)N[C@@H](CC(N)=O)C(N)=O ({Acetyl(2-thienyl)}-WFRPRN-NH2)
[1]
  Activity: Active
Neuromedin-U receptor 2
  Activity: Active
Serum [5]
  Drug metabolism: metabolite_detected
Serum [6]
  Drug metabolism: metabolite_detected
Serum [10]
  Drug metabolism: metabolite_detected
Serum [11]
  Drug metabolism: metabolite_detected
[9]
  remaining at 10 min, 1000 µM: 39.8%

## H-FLFRPRN-NH2
Serum [5]
  Drug metabolism: metabolite_notdetected
Serum [6]
  Drug metabolism: metabolite_notdetected
[9]
  remaining at 10 min, 1000 µM: 37%
